# Where “and” joins values, the source holds several entries; their conditions need not be identical. Equal entries are not always repeated. Where two headings read alike, the source gives them in different places. Marks after values point to notes of the source that are not given here.
# Assays:
# [1] = Urinary excretion and renal clearance after a single 50-mg dose; format: in vivo, human; settings: for mean renal clearance: ACP-5862; for CL renal: human, urine, oral, 50 mg, mean renal clearance
# Procedure, shortened: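 In study 2, a single oral 50-mg capsule was taken with ≈240 mL water after an overnight fast. Urine was collected predose, 0–4 h and 4–24 h post-dose and pooled per interval for each subject. Analytes were quantified by validated LC-MS/MS with deuterated internal standards over a nominal urine range of 5 to 5000 ng/mL.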
# [2] = format: in vivo, human; settings: for CL/F / Vd/F: acalabrutinib; for AUC: AUC0‐inf; for Vd/F: Vz/F; for half-life: t1/2, total plasma acalabrutinib; for Tmax: median (minimum, maximum)
# BTK = settings: cited from earlier work
# human plasma [3] = assay: In vitro protein binding in human plasma; format: in vitro ADME; settings: for in vitro protein binding: human plasma
# [4] = cited from earlier work
# human plasma [5] = assay: Plasma protein binding in study 2 subjects; format: in vitro ADME
# Procedure, shortened: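 Severe hepatic impairment and matched control subjects received a single oral 50-mg dose of the test compound after an overnight fast. Blood (4 mL) was drawn on day 1 at 0.863, 1.75 and 6.5 h post-dose. Binding of parent and active metabolite in the plasma was assessed by ultracentrifugation to estimate the unbound fraction.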
# Safety evaluation = format: in vivo, human; settings: for Number (%) of subjects with TEAEs: single oral 50-mg dose
# Procedure, shortened: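 After an overnight fast, subjects took a single oral 50-mg dose as capsules with ≈240 mL water on day 1. AEs were collected until follow-up contact 14 days post-dose. Safety monitoring covered concomitant medications, serial hematology, serum chemistry and urinalysis, vital signs, 12-lead ECGs and physical examinations. Findings were summarized descriptively.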
# [6] = In vitro protein binding in human plasma; format: in vitro ADME; settings: human, plasma
# [7] = In vitro protein binding in α1-acid glycoprotein solution; format: in vitro ADME; settings: human
# [8] = Earlier clinical studies of acalabrutinib; format: in vivo, human; settings: 400-mg vs 50-mg dose, healthy subjects (data on file)
# human serum albumin = human serum albumin (Homo sapiens, UniProt P02768); assay: In vitro protein binding in human serum albumin solution; format: in vitro ADME
# [9] = cited from earlier work; remark: listed apart in the source
# [10] = subjects with severe hepatic impairment
# [11] = ACP-5862/acalabrutinib, study 2, Control (n = 8), arithmetic mean (SD)
# [12] = ACP-5862/acalabrutinib, study 2, Severe (n = 8), arithmetic mean (SD)
# [13] = ACP-5862, severe hepatic impairment vs control subjects
# [14] = plasma ACP-5862, ANOVA, exponentiated LSM, Control, n 8
# [15] = plasma ACP-5862, Severe vs normal hepatic function (reference)
# [16] = acalabrutinib, matched normal hepatic function subjects
# [17] = acalabrutinib, subjects with severe hepatic impairment
# [18] = both, human, plasma, po, 50 mg, single oral 50-mg dose, Control (n = 13), arithmetic mean (SD)
# [19] = both, human, plasma, po, 50 mg, single oral 50-mg dose, Mild (n = 6), arithmetic mean (SD)
# [20] = both, human, plasma, po, 50 mg, single oral 50-mg dose, Moderate (n = 6), arithmetic mean (SD)
# [21] = human, plasma, po, 50 mg, single oral 50-mg dose, Severe (n = 8), arithmetic mean (SD)
# [22] = plasma acalabrutinib, Mild vs normal hepatic function (reference)
# [23] = plasma acalabrutinib, Moderate vs normal hepatic function (reference)
# [24] = plasma acalabrutinib, Severe vs normal hepatic function (reference)
# [25] = severe hepatic impairment, study 2
# [26] = healthy subjects (n = 17), relative to no pretreatment
# [27] = healthy subjects, single 400-mg dose
# Sequence of human serum albumin (P02768 25-609): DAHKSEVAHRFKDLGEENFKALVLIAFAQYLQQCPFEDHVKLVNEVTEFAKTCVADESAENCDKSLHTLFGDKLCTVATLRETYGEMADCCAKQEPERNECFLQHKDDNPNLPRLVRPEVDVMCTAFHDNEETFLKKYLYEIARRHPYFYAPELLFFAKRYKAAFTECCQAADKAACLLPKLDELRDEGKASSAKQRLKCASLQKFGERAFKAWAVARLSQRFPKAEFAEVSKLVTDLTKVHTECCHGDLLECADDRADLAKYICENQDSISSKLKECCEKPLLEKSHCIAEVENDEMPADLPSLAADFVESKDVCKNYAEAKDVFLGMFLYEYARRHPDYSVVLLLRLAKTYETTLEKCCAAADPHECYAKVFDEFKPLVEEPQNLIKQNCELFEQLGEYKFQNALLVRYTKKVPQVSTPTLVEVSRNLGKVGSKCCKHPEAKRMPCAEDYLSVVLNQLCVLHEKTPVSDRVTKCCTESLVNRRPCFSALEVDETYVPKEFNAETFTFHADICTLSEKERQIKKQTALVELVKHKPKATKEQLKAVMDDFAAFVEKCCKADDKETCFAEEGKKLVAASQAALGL
smiles,measurement,setting,value
CC#CC(=O)NCCCC(=O)c1nc(-c2ccc(C(=O)Nc3ccccn3)cc2)c2c(N)nccn12 [ACP‐5862],mean renal clearance,[1]; matched control subjects with normal hepatic function,605.3 mL/h
same,mean renal clearance,[1]; [10],692.6 mL/h
same,amount of the metabolite excreted in urine,"[1]; ACP-5862 after 50-mg acalabrutinib, subjects with severe hepatic impairment",≈ 0.415 mg
same,MR:AUC0‐inf (metabolite‐to‐parent ratio),[2]; [11],3.59 and 3.6 ± 0.9
same,MR:AUC0‐last (metabolite‐to‐parent ratio),[2]; [11],3.1 ± 0.7
same,MR:Cmax (metabolite‐to‐parent ratio),[2]; [11],1.15 and 1.1 ± 0.4
same,MR:AUC0‐last (metabolite‐to‐parent ratio),[2]; [12],0.6 ± 0.4
same,MR:Cmax (metabolite‐to‐parent ratio),[2]; [12],0.247 and 0.2 ± 0.1
same,geometric mean ratio for AUC,[2]; [13],0.9
same,geometric mean ratio for Cmax,[2]; [13],1.01
same,"AUC0‐inf, LS Mean",[2]; [14],817.0 ng·h/mL
same,"Cmax, LS Mean",[2]; [14],166.5 ng/mL
same,"AUC0‐inf, LS Mean","[2]; plasma ACP-5862, ANOVA, exponentiated LSM, Severe, n 6",782.2 ng·h/mL
same,"Cmax, LS Mean","[2]; plasma ACP-5862, ANOVA, exponentiated LSM, Severe, n 8",168.7 ng/mL
same,AUC0‐inf GMR: Test/Reference,[2]; [15],95.7%
same,Cmax GMR: Test/Reference,[2]; [15],101.4%
same,potency for BTK inactivation relative to parent acalabrutinib,BTK,≈ 50%
same,in vitro protein binding,human plasma [3]; plasma concentration 1 μM (0.482 μg/mL),98.7%
same,in vitro protein binding,human plasma [3]; plasma concentration 10 μM (4.82 μg/mL),98.6%
same,share of total acalabrutinib‐related material in plasma,"[4]; human, plasma",> 10%
same,mean protein binding,human plasma [5]; healthy matched controls,≈ 98%
same,mean protein binding,human plasma [5]; [10],≈ 94%
CC#CC(=O)N1CCC[C@H]1c1nc(-c2ccc(C(=O)Nc3ccccn3)cc2)c2c(N)nccn12 [Acalabrutinib],Number (%) of subjects with TEAEs,Safety evaluation; Control (n = 14),0
same,Number (%) of subjects with TEAEs,Safety evaluation; Mild hepatic impairment (n = 6),2 (33)
same,Number (%) of subjects with TEAEs,Safety evaluation; Moderate hepatic impairment (n = 6),0
same,Number (%) of subjects with TEAEs,Safety evaluation; Overall (N = 34),3 (9)
same,Number (%) of subjects with TEAEs,Safety evaluation; Severe hepatic impairment (n = 8),1 (13)
same,tolerability,"Safety evaluation; single oral dose of 50 mg, healthy subjects and subjects with mild, moderate, or severe hepatic impairment",well tolerated
same,"deaths, serious AEs, discontinuations due to AEs","Safety evaluation; single oral dose of 50 mg, study 1 and study 2","no deaths, serious AEs, or subject discontinuations due to AEs"
same,renal clearance as share of the systemic clearance,[1]; [16],≈ 0.5%
same,renal clearance as share of the apparent systemic clearance,[1]; [17],≈ 1.7%
same,CL renal,[1]; [16],21.2 mL/min
same,CL renal,[1]; [17],12.9 mL/min
same,share of the 50‐mg oral dose excreted in urine,"[1]; matched normal hepatic function subjects, 24-hour urine collection interval",≈ 0.6%
same,share of the 50‐mg oral dose excreted in urine,[1]; [10],approximately 1.8%
same,CL/F,"[2]; single oral 50-mg dose, Control (n = 13), arithmetic mean (SD)",218.1 ± 103.1 ^a L/h
same,CL/F,"[2]; single oral 50-mg dose, Mild (n = 6), arithmetic mean (SD)",156.6 ± 91.1 L/h
same,CL/F,"[2]; single oral 50-mg dose, Moderate (n = 6), arithmetic mean (SD)",280.8 ± 372.7 L/h
same,CL/F,"[2]; single oral 50-mg dose, Severe (n = 8), arithmetic mean (SD)",48.7 ± 30.7 L/h
same,CL/F,"[2]; single oral 50-mg dose, Severe (n = 8), arithmetic mean (SD), listed as acalabrutinib",48.7 L/h
same,AUC,"[2]; both, human, plasma, oral, 50 mg, LS Mean, plasma acalabrutinib, ANOVA, exponentiated LSM, Control, n 13",250 ng·h/mL
same,AUC,"[2]; both, human, plasma, oral, 50 mg, LS Mean, plasma acalabrutinib, ANOVA, exponentiated LSM, Mild, n 6",366 ng·h/mL
same,AUC,"[2]; both, human, plasma, oral, 50 mg, LS Mean, plasma acalabrutinib, ANOVA, exponentiated LSM, Moderate, n 6",326 ng·h/mL
same,Cmax,"[2]; both, human, plasma, oral, 50 mg, Cmax, LS Mean, plasma acalabrutinib, ANOVA, exponentiated LSM, Control, n 14",152 ng/mL
same,Cmax,"[2]; both, human, plasma, oral, 50 mg, Cmax, LS Mean, plasma acalabrutinib, ANOVA, exponentiated LSM, Mild, n 6",292 ng/mL
same,Cmax,"[2]; both, human, plasma, oral, 50 mg, Cmax, LS Mean, plasma acalabrutinib, ANOVA, exponentiated LSM, Moderate, n 6",156 ng/mL
same,AUC,"[2]; both, human, plasma, po, 50 mg, total plasma acalabrutinib, single oral 50-mg dose, Control (n = 13), geometric mean (geometric CV%)",250 ng·h/mL
same,AUC,"[2]; both, human, plasma, po, 50 mg, total plasma acalabrutinib, single oral 50-mg dose, Mild (n = 6), geometric mean (geometric CV%)",366 ng·h/mL
same,AUC,"[2]; both, human, plasma, po, 50 mg, total plasma acalabrutinib, single oral 50-mg dose, Moderate (n = 6), geometric mean (geometric CV%)",326 ng·h/mL
same,Cmax,"[2]; both, human, plasma, po, 50 mg, Cmax, total plasma acalabrutinib, single oral 50-mg dose, fasted, Control, normal hepatic function (n = 14), geometric mean (geometric CV%)",152 ng/mL
same,Cmax,"[2]; both, human, plasma, po, 50 mg, Cmax, total plasma acalabrutinib, single oral 50-mg dose, fasted, Mild, Child-Pugh class A (n = 6), geometric mean (geometric CV%)",292 ng/mL
same,Cmax,"[2]; both, human, plasma, po, 50 mg, Cmax, total plasma acalabrutinib, single oral 50-mg dose, fasted, Moderate, Child-Pugh class B (n = 6), geometric mean (geometric CV%)",156 ng/mL
same,Vd/F,[2]; [18],722 ± 520 L
same,Vd/F,[2]; [19],471 ± 222 L
same,Vd/F,[2]; [20],2140 ± 2720 L
same,half-life,[2]; [18],2.2 ± 0.8 h
same,half-life,[2]; [19],2.3 ± 0.9 h
same,half-life,[2]; [20],7.9 ± 12.7 h
same,Tmax,"[2]; both, human, plasma, po, 50 mg, total plasma acalabrutinib, single oral 50-mg dose, Control (n = 14)",0.6 h
same,Tmax,"[2]; both, human, plasma, po, 50 mg, total plasma acalabrutinib, single oral 50-mg dose, Mild (n = 6)",0.8 h
same,Tmax,"[2]; both, human, plasma, po, 50 mg, total plasma acalabrutinib, single oral 50-mg dose, Moderate (n = 6)",1 h
same,AUC,"[2]; human, plasma, oral, 50 mg, LS Mean, plasma acalabrutinib, ANOVA, exponentiated LSM, Severe, n 8",1170 ng·h/mL
same,Cmax,"[2]; human, plasma, oral, 50 mg, Cmax, LS Mean, plasma acalabrutinib, ANOVA, exponentiated LSM, Severe, n 8",726 ng/mL
same,AUC,"[2]; human, plasma, po, 50 mg, total plasma acalabrutinib, single oral 50-mg dose, Severe (n = 8), geometric mean (geometric CV%)",1170 ng·h/mL
same,Cmax,"[2]; human, plasma, po, 50 mg, Cmax, total plasma acalabrutinib, single oral 50-mg dose, fasted, Severe, Child-Pugh class C (n = 8), geometric mean (geometric CV%)",726 ng/mL
same,Vd/F,[2]; [21],167 ± 70.3 L
same,half-life,[2]; [21],2.7 ± 1.1 h
same,AUC0‐inf GMR: Test/Reference,[2]; [22],146.2%
same,Cmax GMR: Test/Reference,[2]; [22],191.3%
same,AUC0‐inf GMR: Test/Reference,[2]; [23],130.5%
same,Cmax GMR: Test/Reference,[2]; [23],102.2%
same,AUC0‐inf GMR: Test/Reference,[2]; [24],467.3%
same,Cmax GMR: Test/Reference,[2]; [24],476.2%
same,increase of unbound acalabrutinib AUC0‐last compared with control subjects,[2]; [25],3.6 fold
same,increase of unbound acalabrutinib Cmax compared with control subjects,[2]; [25],3.8 fold
same,increase of acalabrutinib Cmax compared with control subjects,"[2]; single 50-mg dose, mild hepatic impairment",1.9 fold
same,increase of acalabrutinib AUC compared with control subjects,"[2]; single 50-mg dose, mild hepatic impairment (Child-Pugh class A)",1.90 fold
same,difference in acalabrutinib Cmax compared with control subjects,"[2]; single 50-mg dose, moderate hepatic impairment",did not result in any appreciable difference
same,increase of acalabrutinib AUC compared with control subjects,"[2]; single 50-mg dose, moderate hepatic impairment (Child-Pugh class B)",1.48 fold
same,Cmax,"[2]; total plasma acalabrutinib, single oral 50-mg dose, fasted, Moderate, Child-Pugh class B (n = 6), geometric mean (geometric CV%)",155.7 (246.9) ng/mL
same,AUC0‐inf,"[2]; total plasma acalabrutinib, single oral 50-mg dose, Moderate (n = 6), geometric mean (geometric CV%)",326.4 (177.9) ng • h/mL
same,fraction unbound,[6],0.025
same,free fraction (percentage unbound),human plasma [3]; in humans (plasma),2.5%
same,fraction unbound,[7],0.589
same,"clinical margin of safety for the 50‐mg dose, AUC0‐last",[8],~16 fold
same,"clinical margin of safety for the 50‐mg dose, Cmax",[8],≈ 7.5 fold
same,fraction unbound,human serum albumin,0.063
same,mean elimination t1/2,[4],≈ 1 hour
same,increase of mean plasma AUC0‐last in the presence of itraconazole,[4]; [26],5.1 fold
same,increase of mean plasma Cmax in the presence of itraconazole,[4]; [26],3.9 fold
same,mean AUC0‐last,[4]; [27],3966 ng·h/mL
same,mean Cmax,[4]; [27],1672 ng/mL
C=CC(=O)N1CCC[C@@H](n2nc(-c3ccc(Oc4ccccc4)cc3)c3c(N)ncnc32)C1 [ibrutinib],"mean AUC, fold higher compared with healthy controls",[9]; mild hepatic impairment,2.7 fold
same,"mean AUC, fold higher compared with healthy controls",[9]; moderate hepatic impairment,8.0 fold
same,"mean AUC, fold higher compared with healthy controls",[9]; severe hepatic impairment,9.5 fold

# — paper PMC9303693 (Journal of Clinical Pharmacology, 2022)
